According to ChEMBL document CHEMBL4513216, “Probing the Open Global Health Chemical Diversity Library for Multistage-Active Starting Points for Next-Generation Antimalarials” (ACS Infect Dis, 2020):

Experiment: Toxicity liver stage against HepG2, at 10uM
Format: cell-based
Design: test concentration 10 uM, cell line HepG2-A16-CD81EGFP
Conditions: human, HepG2-A16-CD81EGFP cells; read-out: INHIBITION
How it was run: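 Uninfected HepG2-A16-CD81EGFP cells, 3 × 10^3 per well, 1536-well, plated on prespotted compound at 10 μM final, parasite-free screening media added to match infected plates; puromycin 10 μM positive, DMSO 0.5% negative; run in parallel with 48 h PbLuc assay at 37 °C, 5% CO2; viability by CellTiter-Glo luminescence, normalized to controls.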

Row | Compound | cytotoxicity at 10 µM [%]
1 | COCc1noc(-c2nn(-c3ccc(F)cc3)c3c2CCC3)n1 | 2.87
2 | CN(C)C(=O)N1CCN(Cc2ccccc2)[C@@H]2CS(=O)(=O)C[C@@H]21 | -12.6
3 | N#CCCSc1sc2c(O)cc(O)nc2c1C#N | -6.11
4 | Cn1cc(-c2nc(CN3CCc4c(ncn4C)C3)cs2)cn1 | -6.54
5 | CCCc1noc(CCC(=O)N2CCCC2c2ccncc2)n1 (stereo not drawn) | -2.42
6 | Cc1ccc(N2CCCN(C(=O)CCc3ccsc3)CC2)nn1 | -2.22
7 | Cc1ccc(CN(C)C(=O)c2cc(Cn3ccnc3C(C)C)[nH]n2)o1 | 0.073
8 | O=C(c1ccc[nH]1)N1C[C@H](OCc2ccccn2)[C@H]2COC[C@H]21 | 0.238
9 | Cc1n[nH]c(C)c1CC(=O)N1CCN(C)C2(CCNC(=O)CC2)C1 (stereo not drawn) | 2.65
10 | CC(=O)N1CCC(C(=O)NCCN2CCC(C)CC2)CC1 | 12.8
11 | CC(C)n1cnc(-c2nc(C(=O)NC3CC3)c3ccccn23)c1 | -102
12 | CC(=O)NCCCNC(=O)N(C)C(C)Cc1ccc(Cl)cc1 (stereo not drawn) | 0.866
13 | CC(=O)Nc1nc(CN2CCOC(Cn3cncn3)C2)cs1 (stereo not drawn) | -27.5
14 | Cc1cccc(N2CCN(C(=O)CNCCn3cccn3)CC2)c1 | -6.16
15 | CC(NCc1ccncc1)c1cc(F)ccc1N1CCN(C)CC1 (stereo not drawn) | -2.98
16 | Cc1cnc(-c2nc(C3CCN(Cc4ccccc4O)CC3)no2)cn1 | 3.66
17 | COc1cc(C(=O)Nc2nc(C)no2)ccc1C | -8.39
18 | Cc1nc(C2CCCN2C(=O)COCc2ccccc2)no1 (stereo not drawn) | -2.66
19 | CCn1cc(CN2CCCN(C(=O)c3ccccc3C)CC2)cn1 | -5.65
20 | O=C(Nc1nncs1)N1CCCN(C2CCCC2)CC1 | -4.31
21 | CN(Cc1ccc(N(C)C)cc1)C(=O)c1cc2c([nH]c1=O)CCCC2=O | -3.34
22 | Cc1ccc(-c2nc(CCNC(=O)CCN3CCOC3=O)co2)cc1 | 2.33
23 | CCOC(=O)CNC(=O)N1CCN(c2ncccn2)CC1 | 10.6

Row | Compound | cytotoxicity at 10 µM [%]
24 | Cc1cc(C)n(C2CCCN(C(=O)Cn3ccc(=O)n(C)c3=O)C2)n1 (stereo not drawn) | 0.437
25 | COC[C@@H]1CCC[C@@]12CN(C(=O)C1CCOCC1)CCO2 | -111
26 | CC(C)(C)NC(=O)COc1ccc(Oc2ccccn2)cc1 | 7.32
27 | COCC(=O)N1CCC2(COCc3cnc(NCc4ccco4)nc32)C1 (stereo not drawn) | -1.75
28 | Cc1cnc(N2CCC3(CC2)C(c2ccccc2)CC(=O)N3C)nc1 (stereo not drawn) | -4.35
29 | O=C([C@H]1CCCO1)N1CCOC2(CCCN(c3ncccc3F)C2)C1 (stereo partly drawn) | 1.73
30 | CC(C)N(C)[C@@H]1CCN(C(=O)[C@H]2CCCO2)[C@H]1Cc1cnn(C)c1 | 0.428
31 | O=C(NC1(c2nccs2)CCCC1)c1[nH]nc(C2CC2)c1Cl | -24.6
32 | COCCCNC(=O)Cn1c(C)cc(=O)n2nc(-c3cccs3)nc12 | 2.05
33 | Cc1ccc(NC(=O)c2cnc(N3CCN(C)CC3)nc2C)cc1C | -7.8
34 | CC(C)N1CCC2(CCNCC2)C1=O | -2.98
35 | Cc1noc(CS(=O)(=O)CC(=O)NC(C)c2ccccc2)n1 (stereo not drawn) | 9.81
36 | CCCNC(=O)C1CCN(CC(O)c2ccc(C(F)(F)F)cc2)CC1 (stereo not drawn) | 2.68
37 | Cc1cc(N2CCC(N(C)C(=O)c3sccc3C)CC2)nc(C)n1 | 25.9
38 | CCN(Cc1ccc2c(c1)OCO2)c1ncc(S(N)(=O)=O)s1 | 8.14
39 | O=C(Cc1cn2ccsc2n1)N1CCOCC(O)(CN2CCCC2)C1 (stereo not drawn) | -3.36
40 | CCc1nccn1CCC(=O)N1CCOC(c2ccc(F)cc2)C1 (stereo not drawn) | -12.5
41 | CCN(Cc1ccccc1O)CC1(C)Cc2c(N)nc(N)nc2O1 (stereo not drawn) | 2.15
42 | Cn1ccc(N2CCCC(NC(=O)c3ccc(Cl)o3)C2=O)n1 (stereo not drawn) | -2.51
43 | Cc1cc(F)ccc1OC1(C(=O)O)CCN(Cc2ccncc2)CC1 | -8.31
44 | OC(CNCCn1cccn1)c1cccc(Br)c1 (stereo not drawn) | -5.98
45 | Cn1nnnc1SC1CCCN(c2cccc(F)c2)C1=O (stereo not drawn) | 3.85
46 | FC(F)(F)c1ccc(-c2c[nH]c([C@@H]3COCCN3)n2)cc1 | 1.05

Row | Compound | cytotoxicity at 10 µM [%]
47 | NS(=O)(=O)CCNC(=O)c1cc(Br)c2c(c1)OCCO2 | 1.06
48 | CCCS(=O)(=O)N1CCC2(CC1)CC(=O)N(Cc1cc(F)cc(F)c1)C2 | 8.78
49 | Cc1ccc(-c2cn[nH]c2C2CCCN(c3cnccn3)C2)cc1 (stereo not drawn) | 73.6
50 | CN(C)c1cccc(CNC(=O)Nc2ccc3[nH]nnc3c2)n1 | 3.15
51 | COc1cccc(O[C@H]2CCN(c3nc(C)cc(C)n3)CC[C@@H]2O)c1 | 2.58
52 | CC(C)NC(=O)CCNC(=O)CCc1cc(Cl)cs1 | -2.59
53 | CN1CCN(Cc2cccc(C#N)c2)Cc2cccnc21 | -83.2
54 | CCC[C@H]1CN(Cc2cc(C#N)n(C)c2C)C[C@@H]1NS(=O)(=O)CC | -153
55 | NCc1cnn(-c2ccccc2C(=O)NCCCn2ccnc2)c1 | -3.01
56 | COCC1c2c(cnn2C)CCN1C(=O)c1cscn1 (stereo not drawn) | -101
57 | CC[C@@H]1N(Cc2ccncc2)CCC[C@]12CCC(=O)N2C | 10.5
58 | CCC(C#N)NC(=O)COC1CCCCC1 (stereo not drawn) | 5.48
59 | CCn1cnnc1CNC(=O)N(C)Cc1c(F)cccc1Cl | -5.56
60 | CCN1C(=O)CCCC12CCCN(C(=O)c1cc(C)oc1C)C2 (stereo not drawn) | 4.09
61 | CC(NC(=O)N1CCNC(=O)CC1)c1ccc(OC(F)F)cc1 (stereo not drawn) | 11.6
62 | COc1ccccc1CN(C)C(=O)CN1CC(n2nc(C)cc2C)C1 | 21.3
63 | COCCC(=O)N1CCC2(CCN(Cc3cccc(F)c3)CC2)C1 | -75.9
64 | CC(C(=O)N1CCN(C(=O)c2ccc(F)cc2)CC1)n1ccnc1 (stereo not drawn) | -2.2
65 | COCc1noc(-c2ccc(N(C)Cc3nccs3)nc2)n1 | -1.57
66 | CCOCc1ccc(NC(=O)NC2CCCn3nc(CC)nc32)cc1 (stereo not drawn) | -7.68
67 | OCC1(CNC2CCc3cc4c(cc32)OCCO4)CC1 (stereo not drawn) | -3.37
68 | COCc1cc(CNCc2c(C)n(CC(N)=O)c3ccccc23)n[nH]1 | -0.31
69 | O=C(NCCO)Nc1ccc(Br)c(F)c1 | 1.92

Row | Compound | cytotoxicity at 10 µM [%]
70 | N#Cc1ccc(OCCN2CCn3c(nnc3C3CC3)C2)cc1 | -3.75
71 | OC(COc1ccc2c(c1)OCO2)CN1CC(n2cccn2)C1 (stereo not drawn) | -6.17
72 | O=C1CN(C(=O)OCc2ccccc2)CC(O)CN1Cc1ccco1 (stereo not drawn) | -9.92
73 | CC(NC(=O)Nc1nccs1)C(=O)NC1CCCC1 (stereo not drawn) | 1.87
74 | O=C(c1ccoc1)N1CCn2cnc(COCC3CC3)c2C1 | -71.9
75 | O=C(c1ccc(-c2ccsc2)nc1)N1CCCN(C2CCCCC2)CC1 | 6.67
76 | O=C(Nc1ncnc2c1CCC2)c1cccc(F)c1 | -172
77 | NS(=O)(=O)c1cnn(CC(=O)Nc2c(Cl)cccc2Cl)c1 | -7.2
78 | CCCc1nc(C(=O)N2CCn3nc(C(=O)OC)cc3C2)cs1 | 8.87
79 | Cc1ccc(S(=O)(=O)N(CCO)C2CC2)cc1N(C)C | -8.91
80 | CCc1ccccc1OCCN(C)C(=O)CCN1CCCO1 | -43
81 | Cn1c(N)nnc1SCC1OCCc2ccccc21 (stereo not drawn) | 0.355
82 | N#Cc1cccc(S(=O)(=O)Nc2c(F)cccc2N2CCCC2)c1 | 2.62
83 | CCN1CCNC(=O)C12CCN(S(=O)(=O)c1ccc(F)cc1)CC2 | 1.17
84 | O=C1N(Cc2cccnc2)CCC12CCCNC2 (stereo not drawn) | 3.52
85 | O=C(NC1CC1)N1CCCC2(CCNC2=O)C1 (stereo not drawn) | 3
86 | c1ccc(-n2nnnc2NCc2ccc3c(c2)OCO3)cc1 | 29.5
87 | Cc1ccccc1NC(=O)NCC(C)(O)c1cccs1 (stereo not drawn) | 8.5
88 | Cc1cc(NC(C)c2nnn[nH]2)n2nc(C)c(C)c2n1 (stereo not drawn) | 9.4
89 | C[C@@H](NC(=O)c1cccs1)c1onc(-c2cccnc2)c1C(=O)O | 6.09
90 | CC(C)c1nc2c(n1C)CCN(CCCOc1ccc(C#N)cc1)C2 | -12.8
91 | Cc1ccc(C(=O)N2CCc3c(CNS(C)(=O)=O)cncc3C2)o1 | -11.3
92 | Cc1ccc(Cl)cc1N1CCN(CC(=O)NCc2ccco2)CC1 | 1.67

Row | Compound | cytotoxicity at 10 µM [%]
93 | CN(CCc1ccccc1)Cc1nc(-c2cnccn2)no1 | -0.911
94 | CC(C)c1noc(C(C)N2CCN(Cc3ccsc3)CC2)n1 (stereo not drawn) | -6.85
95 | CC(C(=O)NCC(C)(C)c1ccc2c(c1)OCO2)n1ccnc1 (stereo not drawn) | 6.36
96 | Cc1ncsc1C(=O)N(Cc1cccnc1)C1CC1 | -4.84
97 | Cn1ccnc1CN1CCC(CNS(=O)(=O)c2cccnc2)C1 (stereo not drawn) | 6.03
98 | O=C(CCN1CCCCO1)NC1CCCN(CC2CCCCC2)C1 (stereo not drawn) | 4.21
99 | CCN(CC1CCOC1)C(=O)Nc1ccc(N2CCOCC2)nc1 (stereo not drawn) | -2.45
100 | COc1cccc(-c2cccc(CN3C[C@H]4CC[C@@H](C3)N(C)C4=O)c2)c1 | 6.98
101 | OC1CCCN(CCNc2ncc(Cl)cc2F)C1 (stereo not drawn) | 8.81
102 | CC(C)c1sc(Br)nc1C(=O)NCc1ccncc1 | 1.18
103 | CCN1CCC(NC(=O)N(C)Cc2csc3ccccc23)CC1 | -45
104 | Cc1noc(C)c1CN1CCCCC1CCc1ccc(O)cc1 (stereo not drawn) | -2.06
105 | O=C(CN1CCCCC1Cn1cncn1)NCc1ccccn1 (stereo not drawn) | -4.02
106 | CCNc1ccnc(NCC2(N(C)C)CCOCC2)n1 | -0.686
107 | Cc1ccc(Sc2ccc(N3CCCC(C(=O)O)C3)nn2)cc1 (stereo not drawn) | -8.71
108 | COCCC1COC2(CCN(C(=O)C3CCC3)CC2)C1 (stereo not drawn) | 8.25
109 | CC1CCCN(Cc2ccc(OCc3nccn3C)cc2)C1 (stereo not drawn) | -11.8
110 | Cn1cc(CN2CC[C@@H]3[C@@H]2CCN3Cc2ccc3c(c2)OCO3)cn1 | -3.63
111 | CC(C)Oc1ccccc1CNC(=O)N1CCC(n2cncn2)CC1 | 2.38
112 | CCN(Cc1ccncc1)C(=O)c1cc(C)c(C)c(S(N)(=O)=O)c1 | -2.33
113 | COCc1cncc2c1CCN(C(=O)c1ccc(C#N)cc1)C2 | -106
